≈ marks a conversion by molar mass, not a printed value. Values belong to the compound of their own block, whether it stands above or below them. Calls of active or inactive are those of the source. No cut-off for these calls is given here.
What was measured:
[1] = tested on: Escherichia coli; experiment: Antibacterial activity against Escherichia coli by broth dilution assay; type: functional
Procedure, shortened: (§1)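 MIC99 by broth-dilution assay; antibacterial and culture details are in the Supporting Information.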

[2] = tested on: Klebsiella pneumoniae; experiment: Antibacterial activity against Klebsiella pneumoniae by broth dilution assay; type: functional; procedure, shortened: as §1
[3] = tested on: Acinetobacter baumannii; experiment: Antibacterial activity against Acinetobacter baumannii by broth dilution assay; type: functional; procedure, shortened: as §1
[4] = tested on: Erythrocyte; experiment: Hemolytic activity against human RBC incubated for 1 hr; type: ADME, cell-based
[5] = tested on: A549; experiment: Cytotoxicity against human A549 cells incubated for 48 hrs by MTT assay; type: cell-based; details: a549, 48 h
[6] = tested on: Escherichia coli; experiment: Antimicrobial activity against compound-pre-treated Escherichia coli by broth dilution assay based drug resistance development assay; type: functional, organism-based
Procedure, shortened: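 E. coli pre-treated with compound, then MIC₉₉ redetermined by broth-dilution assay in four replicates; reported as fold change in MIC₉₉ relative to starting value to assess resistance development.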

[7] = tested on: Escherichia coli; experiment: Bactericidal activity against stationary form of Escherichia coli assessed as reduction in colony forming units by fluorescent based time-kill assay; type: functional, organism-based
[8] = tested on: Escherichia coli; experiment: Bactericidal activity against persistent form of Escherichia coli assessed as reduction in colony forming units by fluorescent based time-kill assay; type: functional, organism-based
[9] = tested on: Escherichia coli; experiment: Antibacterial activity against Escherichia coli isolate 6/23 infected in wound areas of BALB/c mouse assessed as reduction in colony forming units at 40 mg/kg dosed thrice daily for 4 days starting 6 hrs post infection and measured on day 5; type: functional, organism-based
[10] = Binding affinity to DPH-doped model gram negative bacterial membrane (LPS/DPPE/DMPG lipids) assessed as increase in membrane fluidity by fluorescence anisotrophy
Procedure, shortened: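 Vesicles of LPS, DPPE and DMPG doped with DPH were incubated with compound, and the change in DPH fluorescence anisotropy was recorded. Mean ± SD of three replicates, unpaired two-tailed t-test.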

[11] = Solubility in water; type: physicochemical; details: buffer

Structure (SMILES): NC[C@@H]1O[C@H](O[C@H]2[C@@H](O)[C@H](O[C@@H]3[C@@H](O)[C@H](N)C[C@H](N)[C@H]3O[C@H]3O[C@H](CN)[C@@H](O)[C@H](O)[C@H]3N)O[C@@H]2CO)[C@H](N)[C@@H](O)[C@@H]1O
Activity [6]: inactive

Structure (SMILES): CC1(C)S[C@@H]2[C@H](NC(=O)[C@H](N)c3ccccc3)C(=O)N2[C@H]1C(=O)O
Activity [7]: inactive | Activity [8]: inactive | Activity [9]: inactive

Structure (SMILES): C[C@H](CCC(=O)OCc1ccccc1)[C@H]1CC[C@H]2[C@@H]3[C@H](OC(=O)CNC(=O)[C@@H](N)Cc4c[nH]c5ccccc45)C[C@@H]4C[C@H](OC(=O)CNC(=O)[C@@H](N)Cc5c[nH]c6ccccc56)CC[C@]4(C)[C@H]3C[C@H](OC(=O)CNC(=O)[C@@H](N)Cc3c[nH]c4ccccc34)[C@]12C.Cl.Cl.Cl
MIC99 [1]: inactive | Activity [10]: inactive | solubility [11]: Insoluble

More lines, main results first:

MIC99 [1]: 8 µM (≈ 8.07 µg/mL) | MIC99 [2]: 16 µM (≈ 16.1 µg/mL) | MIC99 [3]: 16 µM (≈ 16.1 µg/mL)
Structure (SMILES): CC[C@H](C)[C@H](N)C(=O)NCC(=O)O[C@@H]1CC[C@@]2(C)[C@@H](C1)C[C@@H](OC(=O)CNC(=O)[C@@H](N)[C@@H](C)CC)[C@@H]1[C@@H]2C[C@H](OC(=O)CNC(=O)[C@@H](N)[C@@H](C)CC)[C@]2(C)[C@@H]([C@H](C)CCC(=O)OCc3ccccc3)CC[C@@H]12
Activity [4]: Toxic | Activity [5]: Toxic

MIC99 [1]: 8 to 128 µM (≈ 7.06 to 113 µg/mL)
Structure (SMILES): C[C@H](N)C(=O)NCC(=O)O[C@@H]1CC[C@@]2(C)[C@@H](C1)C[C@@H](OC(=O)CNC(=O)[C@H](C)N)[C@@H]1[C@@H]2C[C@H](OC(=O)CNC(=O)[C@H](C)N)[C@]2(C)[C@@H]([C@H](C)CCC(=O)OCc3ccccc3)CC[C@@H]12

MIC99 [1]: 8 to 128 µM (≈ 6.73 to 108 µg/mL)
Structure (SMILES): C[C@H](CCC(=O)OCc1ccccc1)[C@H]1CC[C@H]2[C@@H]3[C@H](OC(=O)CNC(=O)CN)C[C@@H]4C[C@H](OC(=O)CNC(=O)CN)CC[C@]4(C)[C@H]3C[C@H](OC(=O)CNC(=O)CN)[C@]12C
